Data published in ChEMBL document CHEMBL1137698, “Synthesis, spectral studies and in vitro antibacterial activity of steroidal thiosemicarbazone and their palladium (Pd (II)) complexes” (2009).
Converted amounts (≈) assume the structure as drawn.

How the values were obtained:
[1] = tested on: Salmonella typhimurium; assay: Antibacterial activity against Salmonella Typhimurium at 10 to 100 ug/mL after 18 hrs by disk diffusion method; assay type: functional, Salmonella enterica subsp. enterica serovar Typhimurium
Method in brief: (§1)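 Disk diffusion. Bacteria were subcultured in BHI for 18 h at 37 °C, then suspended in saline to McFarland standard. The suspension was mixed with sterile antibiotic agar at 40 °C and poured into plates. Paper disks of 6.0 mm were placed on nutrient agar. DMSO stock was diluted to 10, 20, 25, 50 and 100 per mL and applied to the disks. A DMSO disk served as negative control. Inhibition zones in mm were read after 18 h at 36 °C.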

[2] = tested on: Staphylococcus aureus; assay: Antibacterial activity against Staphylococcus aureus at 10 to 100 ug/mL after 18 hrs by disk diffusion method; assay type: functional; method in brief: as §1
[3] = tested on: Staphylococcus aureus; assay: Antibacterial activity against Staphylococcus aureus after 18 hrs by […]; assay type: functional
Method in brief: (§2)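 MIC by tube macrodilution. Test compounds dissolved in DMSO, serially diluted to final […]. Each tube received 24 h old inoculum, standard inoculum […]. Incubated 18 h at 37 °C. MIC read visually as the lowest concentration preventing visible growth.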

[4] = tested on: Escherichia coli; assay: Antibacterial activity against Escherichia coli after 18 hrs by […]; assay type: functional; method in brief: as §2
[5] = tested on: Salmonella typhimurium; assay: Antibacterial activity against Salmonella Typhimurium after 18 hrs by […]; assay type: functional, Salmonella enterica subsp. enterica serovar Typhimurium; conditions: Salmonella enterica; method in brief: as §2
[6] = tested on: Escherichia coli; assay: Antibacterial activity against Escherichia coli at 10 to 100 ug/mL after 18 hrs by disk diffusion method; assay type: functional; method in brief: as §1
[7] = tested on: Streptococcus pyogenes; assay: Antibacterial activity against Streptococcus pyogenes after 18 hrs by […]; assay type: functional; method in brief: as §2
[8] = tested on: Streptococcus pyogenes; assay: Antibacterial activity against Streptococcus pyogenes at 10 to 100 ug/mL after 18 hrs by disk diffusion method; assay type: functional; method in brief: as §1
[9] = tested on: Escherichia coli; assay: Antibacterial activity against Escherichia coli at 30 ug after 18 hrs by disk diffusion method; assay type: functional; conditions: read-out: IZ
Method in brief: (§3)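 Amoxicillin […] disk, positive control in disk diffusion. Bacteria were subcultured in BHI for 18 h at 37 °C and suspended in saline to McFarland standard. Seeded antibiotic agar was poured into plates and 6.0 mm paper disks placed. Inhibition zone in mm was read after 18 h at 36 °C.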

[10] = tested on: Streptococcus pyogenes; assay: Antibacterial activity against Streptococcus pyogenes at 30 ug after 18 hrs by disk diffusion method; assay type: functional; conditions: read-out: IZ; method in brief: as §3
[11] = tested on: Staphylococcus aureus; assay: Antibacterial activity against Staphylococcus aureus at 30 ug after 18 hrs by disk diffusion method; assay type: functional; conditions: read-out: IZ; method in brief: as §3
[12] = tested on: Salmonella typhimurium; assay: Antibacterial activity against Salmonella Typhimurium at 30 ug after 18 hrs by disk diffusion method; assay type: functional, Salmonella enterica subsp. enterica serovar Typhimurium; conditions: Salmonella enterica, read-out: IZ; method in brief: as §3

Row | MIC [3] [µg/mL] | MIC [4] [µg/mL] | MIC [5] [µg/mL] | MIC [7] [µg/mL] | Compound | inhibition zone (IZ) [1] [mm] | inhibition zone (IZ) [2] [mm] | inhibition zone (IZ) [6] [mm] | inhibition zone (IZ) [8] [mm] | zone of inhibition at 30 µg/disc [9] [mm] | zone of inhibition at 30 µg/disc [10] [mm] | zone of inhibition at 30 µg/disc [11] [mm] | zone of inhibition at 30 µg/disc [12] [mm]
1 | 256 (≈ 467 µM) | 128 (≈ 234 µM) | 128 (≈ 234 µM) | 256 (≈ 467 µM) | Cc1ccc(NC(=S)N/N=C2\CC[C@@]3(C)C(=CC[C@H]4[C@@H]5CC[C@H]([C@H](C)CCCC(C)C)[C@@]5(C)CC[C@@H]43)C2)cc1 | 10.2 | 12.6 | 10.2 | 11.5 | – | – | – | –
2 | 64 (≈ 117 µM) | 128 (≈ 234 µM) | 128 (≈ 234 µM) | 64 (≈ 117 µM) | Cc1ccccc1NC(=S)N/N=C1\CC[C@@]2(C)C(=CC[C@H]3[C@@H]4CC[C@H]([C@H](C)CCCC(C)C)[C@@]4(C)CC[C@@H]32)C1 | 12.4 | 14.2 | 14.2 | 12.8 | – | – | – | –
3 | 128 (≈ 234 µM) | 256 (≈ 467 µM) | 128 (≈ 234 µM) | 128 (≈ 234 µM) | Cc1cccc(NC(=S)N/N=C2\CC[C@@]3(C)C(=CC[C@H]4[C@@H]5CC[C@H]([C@H](C)CCCC(C)C)[C@@]5(C)CC[C@@H]43)C2)c1 | 10.6 | 12.4 | 11.2 | 10.6 | – | – | – | –

Row | Compound | MIC [3] [µg/mL] | MIC [4] [µg/mL] | MIC [5] [µg/mL] | MIC [7] [µg/mL] | inhibition zone (IZ) [1] [mm] | inhibition zone (IZ) [2] [mm] | inhibition zone (IZ) [6] [mm] | inhibition zone (IZ) [8] [mm] | zone of inhibition at 30 µg/disc [9] [mm] | zone of inhibition at 30 µg/disc [10] [mm] | zone of inhibition at 30 µg/disc [11] [mm] | zone of inhibition at 30 µg/disc [12] [mm]
4 | CC1(C)S[C@@H]2[C@H](NC(=O)[C@H](N)c3ccc(O)cc3)C(=O)N2[C@H]1C(=O)O [AMOXICILLIN] | 32 (≈ 87.6 µM) | 32 (≈ 87.6 µM) | 32 (≈ 87.6 µM) | 32 (≈ 87.6 µM) | – | – | – | – | 20 | 22.2 | 21 | 25.2
